Compound activity deposited in PubChem BioAssay by several laboratories.
APJ ag: APJ receptor agonism. P35414. CHO-K1 APJ PathHunter beta-arrestin, luminescence; 0% DMSO wells, 100% apelin. activation, % at 20 µM. 0.11% of 330,000 active. AID 2520;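 active means activation more than six SD over the plate average, tested at 20 µM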;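 further: 0% = DMSO alone and 100% = apelin-13 at 10 nM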
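Assay system: engineered CHO-K1 APJ arrestin reporter cells; Amount: 1000 CHO-K1 reporter cells seeded per well; Dosing: one dose, 20 µM compound, 1% DMSO; Times: compound stimulation 90 min at 25 °C, detection 60 min; Measured by: luminescent beta-gal fragment complementation, chemiluminescent substrate; Read-out: APJ–arrestin association signal; Controls: DMSO vs Apelin-13 10 nM.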
CXCR6 block: blocks human CXCR6 beta-arrestin recruitment; inhibition, % at 20 µM; AID 602244; 0.36% of 360,000 active; O00574; CHO-K1 PathHunter CXCR6 beta-arrestin, luminescence; in the data active means inhibition above about 34%, passing the limit was not always enough;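 further: antagonist mode with CXCL16 agonist at 10 nM final; 0% = 10 nM CXCL16 with DMSO and 100% = unstimulated wells without agonist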
EBI2 antag: blocks human EBI2 receptor beta-arrestin signaling; P32249; EBI2 beta-arrestin recruitment, luminescence, 7a,25-OHC stimulated; inhibition, % at 5 µM; 0.81% of 360,000 active; in the data active means inhibition above about 38%;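 further: enzyme fragment complementation signal reports receptor beta-arrestin coupling in cells; 0% = agonist plus DMSO wells and 100% = wells without agonist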
Target sequence (P32249 whole entry, looked up, the tested form may be a part): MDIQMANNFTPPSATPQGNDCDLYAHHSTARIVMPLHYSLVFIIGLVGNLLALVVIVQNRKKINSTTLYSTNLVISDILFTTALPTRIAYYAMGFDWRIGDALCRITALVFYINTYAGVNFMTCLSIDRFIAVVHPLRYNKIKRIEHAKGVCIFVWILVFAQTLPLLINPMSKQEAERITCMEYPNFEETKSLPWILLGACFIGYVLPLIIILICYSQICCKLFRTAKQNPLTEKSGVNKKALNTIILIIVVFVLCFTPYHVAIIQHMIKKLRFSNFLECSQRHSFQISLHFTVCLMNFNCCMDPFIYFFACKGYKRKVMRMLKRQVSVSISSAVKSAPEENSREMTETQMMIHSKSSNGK
APJ antag: antagonists of human APJ apelin receptor | P35414 | CHO-K1 APJ beta-arrestin complementation, luminescence | inhibition, % at 20 µM | 0.32% of 330,000 active | AID 2521;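 active means inhibition above about 40% at 20 µM, limit read from the data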;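 further: cells challenged with 10 nM apelin-13 agonist together with compound; plate controls were apelin-13 plus DMSO wells for no effect and DMSO wells lacking apelin-13 for full effect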
HTR2A ag: agonists of mouse serotonin 5-HT2A receptor (HTR2A). P35363. activation, % at 7.6 µM. 0.66% of 360,000 active. CHO-K1 mHTR2A beta-arrestin complementation, luminescence; percent of 30 µM serotonin response;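 active means activation above a run cutoff, the mean activation of all tested compounds plus 3 SD, cut at about 14% in these data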;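 further: 0% = plate median of compound wells and 100% = 30 µM serotonin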
CCR6 antag: CCR6 (human) receptor antagonism. P51684. CHO-K1 CCR6 PathHunter beta-arrestin, luminescence, CCL20-stimulated. inhibition, % at 20 µM. 0.49% of 340,000 active. AID 493098;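 active means compounds whose inhibition of the agonist-driven luminescence signal at 20 µM reaches about 50%, limit read from the data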;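 further: cells stimulated with CCL20 at 14 nM final; plate controls were DMSO with CCL20 for no effect and DMSO without agonist for full effect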
* = called active by the depositor. This is a sample that favours compounds with a hit; in the whole collection about 2.1% have one here.

`Cc1ccc(C#N)c(SCc2nnc(-c3ccc(Cl)cc3)o2)n1` gave APJ ag -0.4, CXCR6 block -5.9, EBI2 antag 8.1, APJ antag -21.7, HTR2A ag 2.1 and CCR6 antag 9.9.
`Cc1ccc(-c2csc3nc4c5ccccc5c(NCCCN(C)C)nn4c(=O)c23)cc1` gave APJ ag 11.2*, CXCR6 block 0.8, EBI2 antag -6.9, APJ antag 13.6, HTR2A ag -6.5 and CCR6 antag 21.1.
For O=C(NC(=S)Nc1cccnc1)c1cccc(Br)c1 the results were APJ ag -3.0, CXCR6 block 20.2, EBI2 antag 0.5, APJ antag 11.1, HTR2A ag 0.9 and CCR6 antag 57.8*.
For CCOc1ccc(NCc2nnc(SCc3ccccc3Cl)n2-c2ccccc2)cc1 the results were APJ ag -3.6, CXCR6 block -8.1, EBI2 antag 16.6, APJ antag 4.3, HTR2A ag 0.3 and CCR6 antag -0.7.
For CCCCN(C=O)c1c(CC)nc2c(OCC(=O)C(C)(C)C)cccn12 the results were CXCR6 block 5.4, EBI2 antag -10.0 and HTR2A ag 10.3.
Screening O=C(Nc1cccc(F)c1)c1cccnc1 returned APJ ag -1.8, CXCR6 block -3.9, EBI2 antag -3.2, APJ antag 1.3, HTR2A ag 0.5 and CCR6 antag -3.9.
Screening CCCC(=O)Nc1nnc(-c2ccc(Cl)s2)o1 returned APJ ag -3.0, CXCR6 block -5.2, EBI2 antag -5.5, APJ antag 8.4, HTR2A ag 26.5* and CCR6 antag 0.8.
O=C(O/N=C1\C(=O)N(c2ccccc2)c2ccccc21)C1CC1 was read as APJ ag -2.5, CXCR6 block -2.5, EBI2 antag -4.1, APJ antag 4.8, HTR2A ag -0.9 and CCR6 antag 1.1.
Screening CCOC(=O)C1CCCN(C2=NC(=O)/C(=C/c3ccc(N(C)C)cc3)S2)C1 (stereo not given) returned APJ ag -1.5, CXCR6 block 2.4, EBI2 antag 45.0*, APJ antag 15.0, HTR2A ag -8.8 and CCR6 antag 23.9.
Screening COc1cc(/C=C2\C(=O)N(c3ccc(NC(C)=O)cc3)N=C2c2ccccc2)ccc1O returned APJ ag -3.8, CXCR6 block 46.0*, EBI2 antag 9.0, APJ antag 39.7, HTR2A ag -1.1 and CCR6 antag 48.0.
For S=C(Nc1ccccc1)Nc1cc(Cl)ccc1Oc1ccccc1 the results were APJ ag -3.5, CXCR6 block 5.2, EBI2 antag -1.7, APJ antag 12.9, HTR2A ag 1.2 and CCR6 antag 92.8*.
`COc1ccc(C(N)=O)cc1N` gave APJ ag -3.1, CXCR6 block -2.5, EBI2 antag -13.1, APJ antag 14.2, HTR2A ag 2.6 and CCR6 antag -16.4.
Screening Cc1ccc(NC(=O)CCC(=O)NNS(=O)(=O)c2ccccc2)cc1C returned APJ ag -0.6, CXCR6 block -9.5, EBI2 antag -6.7, APJ antag -8.3, HTR2A ag -0.8 and CCR6 antag 2.3.
Screening N#C/C(=C\c1ccc(O)c(O)c1)S(=O)(=O)c1ccccc1 returned APJ ag -6.8, CXCR6 block 23.4, EBI2 antag 8.2, APJ antag 19.0, HTR2A ag -6.8 and CCR6 antag 52.7*.
`Oc1c(I)cc(Cl)c2cccnc12` gave APJ ag -4.1, CXCR6 block 35.7*, EBI2 antag 14.5, APJ antag 17.1, HTR2A ag -0.5 and CCR6 antag 55.0*.
Screening CC(C(=O)N1CCOCCOCCOCCOCCOCC1)N1C(=O)c2ccccc2C1=O (stereo not given) returned APJ ag -3.7, CXCR6 block 6.2, EBI2 antag -4.3, APJ antag 3.6, HTR2A ag 3.4 and CCR6 antag 13.9.
`O=C1C(Cl)=C(N2CCCCC2)C(=O)C(Cl)=C1c1cnc(N2CCCCC2)s1` gave APJ ag 6.9, CXCR6 block 14.2, EBI2 antag -16.2, APJ antag -16.0, HTR2A ag 2.9 and CCR6 antag 69.7*.
Cn1c(Cc2cccs2)nnc1SCC(=O)Nc1ccccc1F was read as APJ ag 2.0, CXCR6 block 3.3, EBI2 antag -6.8, APJ antag 20.0, HTR2A ag 0.9 and CCR6 antag -0.1.
For O=C(Nc1nnc(-c2ccco2)o1)c1ccc(Cl)s1 the results were APJ ag -1.1, CXCR6 block 11.2, EBI2 antag -6.0, APJ antag -15.5, HTR2A ag 4.1 and CCR6 antag -3.8.
For Cc1cccc(OCC(=O)Nc2ccc(NC(=O)c3ccccc3)cc2)c1 the results were APJ ag -4.9, CXCR6 block 3.9, EBI2 antag 0.5, APJ antag -3.7, HTR2A ag 3.3 and CCR6 antag -8.3.
Screening Cc1ccc(S(=O)(=O)c2ccc([N+](=O)[O-])o2)cc1 returned CXCR6 block 97.3*, EBI2 antag 31.4, HTR2A ag -9.8 and CCR6 antag 103.1*.
`O=[N+]([O-])c1ccc(O)c(/C=N/NC2=NS(=O)(=O)c3ccccc32)c1` gave APJ ag -3.5, CXCR6 block 1.5, EBI2 antag 9.5, APJ antag 3.7, HTR2A ag -4.1 and CCR6 antag 10.2.
`Cc1ccc(NS(=O)(=O)c2cc(C(=O)O)ccc2Cl)c(C)c1` gave APJ ag 2.9, CXCR6 block -3.0, EBI2 antag 2.4, APJ antag -6.4, HTR2A ag -3.4 and CCR6 antag -0.8.
`Cc1cc(Cl)ccc1NNC(=O)c1c(C)noc1C` gave APJ ag -1.5, CXCR6 block -11.1, EBI2 antag -10.3, APJ antag -14.1, HTR2A ag 1.8 and CCR6 antag -8.7.
For Cc1ccc(-c2cn3c(n2)SCC3)cc1 the results were APJ ag -1.4, CXCR6 block 0.1, EBI2 antag 5.8, APJ antag 15.7, HTR2A ag 0.0 and CCR6 antag 12.3.
COc1cc(/C=C2\SC(=O)N(Cc3ccc(Cl)cc3)C2=O)cc([N+](=O)[O-])c1O was read as CXCR6 block 37.7, EBI2 antag 13.3, HTR2A ag -0.8 and CCR6 antag 55.8*.
For Cc1ccc(S(=O)(=O)N2CCN(C(=O)COC(=O)c3ccccc3Cl)CC2)c(C)c1 the results were APJ ag -1.5, CXCR6 block -6.2, EBI2 antag 8.4, APJ antag 3.3, HTR2A ag 16.6* and CCR6 antag 16.9.
Screening CC(=O)n1cc(C(C[N+](=O)[O-])SCCN)c2ccccc21 (stereo not given) returned APJ ag -2.2, CXCR6 block 3.3, EBI2 antag -52.1, APJ antag 1.5, HTR2A ag -4.5 and CCR6 antag 60.0*.
